Molecules are shown by their SMILES. Converted amounts (≈) assume the structure as drawn. The source made the active and inactive calls. The rule behind the calls is not given here.

Here are results for 20 compounds from ChEMBL document CHEMBL5550082, “Discovery of pyrazolo[3,4-d]pyrimidines as novel mitogen-activated protein kinase kinase 3 (MKK3) inhibitors” (Bioorg Med Chem, 2024).

Sequence of Death-associated protein kinase 3 (Homo sapiens) (O43293 whole entry, looked up): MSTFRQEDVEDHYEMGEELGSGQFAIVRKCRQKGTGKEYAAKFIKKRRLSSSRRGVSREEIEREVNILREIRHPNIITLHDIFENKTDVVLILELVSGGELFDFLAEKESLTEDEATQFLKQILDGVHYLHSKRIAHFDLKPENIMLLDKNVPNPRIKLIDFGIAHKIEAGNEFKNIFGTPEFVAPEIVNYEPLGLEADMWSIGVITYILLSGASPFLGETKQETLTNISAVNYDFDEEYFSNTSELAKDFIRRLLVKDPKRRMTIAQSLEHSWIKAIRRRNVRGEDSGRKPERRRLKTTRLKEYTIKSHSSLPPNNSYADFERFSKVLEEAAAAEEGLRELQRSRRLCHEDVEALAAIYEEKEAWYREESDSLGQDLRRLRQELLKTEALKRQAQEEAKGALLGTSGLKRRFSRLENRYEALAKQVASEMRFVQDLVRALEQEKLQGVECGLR

System in one data set: not listed separately
The experiment in a line: Aqueous solubility of compound. The data set is classed as physicochemical. As to conditions: water (aqueous).
Consider `CC(C)n1nc(-c2cc3cc(O)ccc3[nH]2)c2c(N)ncnc21`, for which the solubility worked out at 6 µg/mL (≈ 19.5 µM).

The target of another data set is T1, Dual specificity mitogen-activated protein kinase kinase 3 (Homo sapiens, UniProt P46734).
T1 sequence (P46734 whole entry): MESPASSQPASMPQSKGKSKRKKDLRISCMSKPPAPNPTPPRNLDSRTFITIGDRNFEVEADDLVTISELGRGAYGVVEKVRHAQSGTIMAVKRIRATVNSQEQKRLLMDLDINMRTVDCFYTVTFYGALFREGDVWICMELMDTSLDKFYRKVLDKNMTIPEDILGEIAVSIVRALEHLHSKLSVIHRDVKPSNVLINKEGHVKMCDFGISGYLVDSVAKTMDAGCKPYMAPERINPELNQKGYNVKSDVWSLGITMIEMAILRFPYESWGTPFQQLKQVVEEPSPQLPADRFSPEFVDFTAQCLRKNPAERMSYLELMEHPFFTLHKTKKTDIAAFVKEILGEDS
The experiment in a line: Displacement of tracer K-9 from C-terminal NanoLuc fused full-length MKK3 (unknown origin) transfected in HEK293T cells by BRET assay. Format: cell-based.
Conditions: not given
The method in brief: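 HEK293T cells in DMEM with 10 % FBS were transiently transfected with full-length wild-type MKK3 carrying a C-terminal NanoLuc fusion and cultured 48 h at 37 °C. The cells were then resuspended in Opti-MEM at 2×10^5 cells/mL. Tracer K-9 was added at 1.0 μM final with compound dilutions (2 % DMSO final) for 2 h. After NanoLuc substrate plus extracellular inhibitor, emissions at 460 and 610 nm were read as mBRET, normalized, and fitted to give IC50.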
With `CC(C)(C)n1nc(-c2cc(F)c(O)c(F)c2)c2c(N)ncnc21`, the IC50 turned out to be 145 µM.

System in the next data set: not listed separately
The experiment in a line: Inhibition of N-terminal GST-tagged recombinant human MKK3 […]/T193E mutant expressed in baculovirus infected Sf9 insect cells using STK-3-biotin as substrate at 5 uM preincubated for 30 mins followed by substrate/ATP addition measured after 90 mins by TR-FRET assay relative to control. As to conditions: time 120.0 min. The method in brief: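 GST-tagged MKK3 S189E/T193E (MKK3E), glutathione-purified from baculovirus-infected Sf9 cells, was used at 100 nM. It was preincubated 30 min at room temperature with compound, then 1 µM ATP and 1 µM STK-3-biotin peptide were added and reacted at least 90 min at 30 °C. Reactions were stopped with Eu-antibody and streptavidin-XL665, and HTRF was read as the 665/620 nm ratio.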
Take `CC(C)(C)n1nc(-c2cccc(C(=O)NC3CC3)c2)c2c(N)ncnc21`: the inhibition came to 7.1%.

For `CC(C)(C)n1nc(-c2ccc(F)c(C#N)c2)c2c(N)ncnc21`, the inhibition was 35.6%.

Regarding `CC(C)(C)n1nc(-c2cccc3cn[nH]c23)c2c(N)ncnc21`, the inhibition entry was “inactive”.

With `CC(C)(C)n1nc(-c2ccc(F)c(C(=O)NCCO)c2)c2c(N)ncnc21`, the inhibition came to 5.2%.

Regarding `CC(C)(C)n1nc(-c2ccccc2)c2c(N)ncnc21`, the inhibition was 34.8%.

In the case of `CC(C)NC(=O)c1ccc(-c2nn(C(C)(C)C)c3ncnc(N)c23)cc1`, the inhibition stood at 26.4%.

Turning to `CC(C)(C)n1nc(-c2ccc3[nH]ccc3c2)c2c(N)ncnc21`, the inhibition was 58.2%.

`CC(C)(C)n1nc(-c2ccccc2F)c2c(N)ncnc21`: the inhibition was found to be 37.4%.

For `CC(C)(C)n1nc(-c2ccc(F)c(Cl)c2)c2c(N)ncnc21`, the inhibition was 39.3%.

For `CC(C)(C)n1nc(-c2cccc(C#N)c2)c2c(N)ncnc21`, the inhibition result is “inactive”.

For the compound `CC(C)(C)n1nc(-c2ccnc3ccccc23)c2c(N)ncnc21`, the inhibition came to 3.4%.

Consider `CC(C)(C)n1nc(-c2ccc(S(=O)(=O)NC3CC3)cc2)c2c(N)ncnc21`, for which the inhibition came out at 12.6%.

As to `CC(C)(C)n1nc(-c2cccc3cnccc23)c2c(N)ncnc21`, the inhibition stood at 12.4%.

Regarding `CC(C)(C)n1nc(-c2ccc3ncccc3c2)c2c(N)ncnc21`, the inhibition worked out at 28.2%.

On to `CC(C)(C)n1nc(-c2cc(F)c(O)c(F)c2)c2c(N)ncnc21`, for which the inhibition was found to be 44.9%.

Consider `CC(C)(C)n1nc(-c2cc(Cl)cc(Cl)c2)c2c(N)ncnc21`, for which the inhibition is 23.4%.

Turning to `CC(C)(C)n1nc(-c2cccc(Cl)c2)c2c(N)ncnc21`, the inhibition was determined as 19.8%.

For the compound `CC(C)(C)n1nc(-c2cccc(Cl)c2F)c2c(N)ncnc21`, the inhibition was determined as 35.2%.

As for `CC(C)(C)n1nc(-c2ccc(N)c3ccccc23)c2c(N)ncnc21`, the inhibition amounted to 54.8%.

Another data set concerns the target Death-associated protein kinase 3 (Homo sapiens) (UniProt O43293). The experiment in a line: Displacement of Eu-Streptavidin from human DAPK3 by TR-FRET assay.
Conditions: not given
The method in brief:
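Human DAPK3, biotinylated in vivo during expression, tested in a TR-FRET assay measuring competitive displacement of a generic ATP-competitive fluorescent tracer. Compound tested at a single concentration of 1 µM. Displacement is relative to vehicle: DMSO sets 0 % and a reference inhibitor specific to the kinase sets 100 %.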
For `CC(C)n1nc(-c2cc3cc(O)ccc3[nH]2)c2c(N)ncnc21`, the result was Active.

`CC(C)(C)n1nc(-c2cc(F)c(O)c(F)c2)c2c(N)ncnc21` registered an Activity above 80%.
